OX1R antag-1: blocks the human orexin 1 receptor; O43613; CHO/OX1R cells, Fluo-8 calcium fluorescence, orexin A; inhibition, % at 5 µM; 330,000 compounds, 0.43% hits;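 active = inhibition above its plate's threshold, mean inhibition of all tested compounds on the plate plus 3 SD, cut at about 37% in these data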;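 note: 0% = orexin A challenge wells and 100% = SB-334867-A antagonist wells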
OX1R antag-2: blocks the human orexin 1 receptor | O43613 | 330,000 compounds, 1.8% hits | OX1R-expressing cells, FRET antagonist read-out | AID 485270 | inhibition, % at 6.6 µM; in the data active = inhibition mostly above about 38%, no sharp cut-off; inactive = mostly below about 40%;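 note: 0% = agonist challenge alone and 100% = reference antagonist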
TAAR1 antagonist: antagonists of human TAAR1; Q96RJ0; CHO RD-HGA16 TAAR1, Fluo-8 calcium fluorescence, antagonist; inhibition, % at 3 µM; 360,000 compounds, 1.5% hits; AID 624466;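 active = inhibition above a per-plate cutoff, the mean inhibition of test compounds on that plate plus 3 SD, cut at about 49% in these data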;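 note: 0% = DMSO plus EC80 beta-PEA response and 100% = DMSO alone without agonist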
Target sequence (Q96RJ0 whole entry, looked up): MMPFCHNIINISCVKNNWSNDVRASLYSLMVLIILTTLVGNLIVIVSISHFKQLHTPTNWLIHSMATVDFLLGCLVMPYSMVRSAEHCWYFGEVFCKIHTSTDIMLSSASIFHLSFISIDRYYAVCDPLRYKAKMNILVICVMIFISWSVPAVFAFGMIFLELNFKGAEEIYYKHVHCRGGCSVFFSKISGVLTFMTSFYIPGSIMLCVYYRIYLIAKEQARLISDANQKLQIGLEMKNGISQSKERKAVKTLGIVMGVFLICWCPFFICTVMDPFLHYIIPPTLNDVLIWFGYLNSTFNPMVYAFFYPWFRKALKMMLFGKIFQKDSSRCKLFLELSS
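Material: CHO RD-HGA16 cells bearing hTAAR1; compound dosing: one-point dosing, 3 µM nominal final; schedule: dye loading 75 min at 37 °C, then 30 min room temperature; measured by: calcium fluorescence with Fluo-8; control set: vehicle and agonist controls; replication: n of 1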
TAAR1 agonist: human TAAR1 agonism. Q96RJ0. CHO RD-HGA16 TAAR1, Fluo-8 calcium fluorescence; vehicle wells 0%, saturating PEA agonist 100%. activation, % at 3 µM. 360,000 compounds, 0.99% hits. AID 624467;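 active = activation above the mean activation of all test compounds in the run plus 3 SD, cut at about 38% in these data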
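Test system: RD-HGA16 (CHO) cells co-expressing Gα16 and hTAAR1; dosing: one-point dosing at 3 µM (nominal); timing: 17-24 h seeding, 75 min 37 °C dye, 30 min RT; signal: kinetic Fluo-8 calcium fluorescence; read-out basis: % activation relative to PEA EC100 response; controls: DMSO and PEA EC100; replicates: n 1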
GPR7 antag: blocks human GPR7 receptor signaling; inhibition, % at 4.4 µM; 290,000 compounds, 1.1% hits; GPR7-expressing cells, fluorescence antagonist assay; P48145; in the data active = inhibition above about 16%, passing the limit was not always enough;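 note: cells stimulated with the agonist NPW; 0% = agonist with vehicle and 100% = vehicle without agonist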
Target sequence (P48145 whole entry, looked up): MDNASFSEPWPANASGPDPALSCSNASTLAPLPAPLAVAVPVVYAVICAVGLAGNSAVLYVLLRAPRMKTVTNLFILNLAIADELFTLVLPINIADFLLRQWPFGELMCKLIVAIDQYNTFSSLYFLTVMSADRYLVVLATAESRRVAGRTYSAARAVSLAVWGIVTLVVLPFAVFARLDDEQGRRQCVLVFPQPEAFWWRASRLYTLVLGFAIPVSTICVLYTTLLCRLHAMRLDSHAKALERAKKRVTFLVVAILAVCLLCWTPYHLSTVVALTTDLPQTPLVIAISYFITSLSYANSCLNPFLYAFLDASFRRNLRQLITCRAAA
CHO parental Ca: signal in parental CHO cells, OX1R antagonist counter-screen; 330,000 compounds, 0.63% hits; inhibition, % at 5.6 µM; AID 463079; parental CHO-K1, ATP-induced calcium, Fluo-8 fluorescence;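 active = inhibition above that plate's mean sample inhibition plus 3 SD, cut at about 26% in these data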;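 note: 0% = ATP-challenged DMSO wells and 100% = DMSO wells without ATP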
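Assay system: parental CHO cells; Read-out basis: percent inhibition of ATP-evoked calcium rise, normalized to controls; Benchmarks: ATP and no-ATP DMSO wells; Compound dosing: single nominal dose of 5.6 µM per compound; Signal: Fluo-8 calcium dye fluorescence; Also added: ATP as calcium-mobilizing challenge; Repeats: singlicate.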
An asterisk follows results filed as active; x = not tested or not shown. Hits are enriched below; roughly 4.6% of the tested compounds scored in any of these assays.

SMILES | OX1R antag-1 | OX1R antag-2 | TAAR1 antagonist | TAAR1 agonist | GPR7 antag | CHO parental Ca
C/C(=N/NC(=O)CN(c1ccccc1)S(=O)(=O)c1ccccc1)c1ccccc1O | -24 | 50* | -4 | 1 | -2 | 0
CCCS(=O)(=O)NC(=O)C1(C)CCN(C(=O)c2ccnc(Cl)c2)C1 (configuration not stated) | x | x | -14 | 0 | x | x
CN(C)Cc1c(C(=O)N/N=C/c2cccc(OCc3c(F)cccc3Cl)c2)nnn1-c1nonc1N | 17 | 9 | -23 | 4 | 3 | -5
C[C@H](NC(=O)c1nc[nH]c1C(=O)NC1CCN(C(=O)OC(C)(C)C)CC1)C(=O)OCc1ccccc1 | -10 | 19 | 56* | 9 | -14 | -22
CCc1ccc2[nH]c3nc(N/N=C/c4ccc(O)cc4O)nnc3c2c1 | -2 | 74* | 17 | 3 | -18 | -13
CC(/C=C1\SC(=O)N(CCCC(=O)O)C1=O)=C\c1ccccc1 | -4 | 11 | -6 | 4 | -6 | -6
O=C(Cc1cccc2ccccc12)Nc1ccc(N2CCOCC2)cc1 | -7 | 26 | 12 | 39* | -4 | 5
Cc1c(O)cc2c(c1O)C(=O)CC(c1ccccc1)O2 (configuration not stated) | 105* | 4 | 8 | 0 | x | 100*
O=C(NCc1nnnn1-c1ccc(Cl)cc1)C(=O)c1c[nH]c2ccccc12 | x | x | 23 | 20 | x | x
CCOC(=O)c1c(CSc2ccccc2)oc2ccc(O)cc12 | -1 | 24 | 10 | -1 | -7 | 26*
CCOC(=O)CNC(=O)CSc1ncnc2c1cnn2-c1ccc(Cl)cc1 | -19 | 18 | -10 | 14 | -2 | -4
CCc1c(C#N)c(SCCC(=O)Nc2cccc(OC)c2)nc2c1C(=O)CC(C)(C)C2 | 17 | 22 | 58* | 17 | -8 | 16
O=[N+]([O-])c1ccc2ncnc(N3CCN(Cc4ccc5c(c4)OCO5)CC3)c2c1 | -20 | 56* | 3 | 2 | 1 | -4
COC(=O)c1ccccc1S(=O)(=O)N(CCCO)Cc1cc2c(C)ccc(C)c2[nH]c1=O | -6 | 46* | 19 | 12 | -6 | -16
OC[C@@H]1CN(CCN2CCOCC2)C[C@H](n2cnc3c(N4CCOCC4)ncnc32)O1 | x | x | -24 | 2 | x | x
CCO[C@H]1C[C@@H](c2ccc(CC)cc2)N(S(=O)(=O)c2ccc(C)cc2)C2CC(c3ccc(CC)cc3)N(S(=O)(=O)c3ccc(C)cc3)CC21 (some centres not stated) | x | x | -22 | 3 | x | x
O=C(CC1SC(=O)N(Cc2cccc3ccccc23)C1=O)Nc1nccs1 (configuration not stated) | -12 | 62* | 16 | 4 | 10 | -27
CCOC(=O)Cc1csc(NC(=O)Nc2ccc(OC(F)(F)F)cc2)n1 | -1 | 25 | -25 | 9 | 7 | 29*
NC(CCc1ccccc1)c1csc(Nc2ccc(C(=O)c3ccccc3)cc2)n1 (configuration not stated) | x | x | 34 | 41* | x | x
COC(=O)C1CCN(C(=O)C2CCC(=O)N(CCc3cccc(F)c3)C2)CC1 (configuration not stated) | 1 | 4 | -4 | 0 | -24 | -8
COc1ccc(-c2cc(C(=O)NCC3CCCO3)c3ccccc3n2)cc1 (configuration not stated) | -23 | 26 | 11 | 8 | -17 | -22
COc1cccc2c1C(=O)c1c(O)c3c(c(O)c1C2=O)CC(O)(C(C)=O)CC3OC1CC(N(C)C)C(O)C(C)O1 (configuration not stated) | x | x | 5 | 4 | x | x
CCN(CC)S(=O)(=O)c1ccc(N=NC2=C(O)CCCC2=O)cc1 | -13 | 55* | 1 | 2 | -7 | -10
CSc1nnc(N2C(=O)C(O)=C(C(=O)c3ccco3)C2c2cccc(Cl)c2)s1 (configuration not stated) | 49* | 3 | -2 | 1 | 4 | 33*
O=C(COC(=O)CCc1c[nH]c2ccccc12)Nc1cc([N+](=O)[O-])ccc1Cl | -13 | 30 | -8 | 6 | 2 | -10
SMILES | OX1R antag-1 | OX1R antag-2 | TAAR1 antagonist | TAAR1 agonist | GPR7 antag | CHO parental Ca
C[C@H](NC(=O)c1nc[nH]c1C(=O)OCc1ccccc1)c1ccccc1 | -11 | -3 | 27 | 28 | x | -20
O=C(COC(=O)c1cc([N+](=O)[O-])ccc1N1CCOCC1)Nc1ccc(Cl)cn1 | -22 | 52* | 4 | 4 | 9 | -15
CN=C1SC(CC(=O)NCCc2ccc(OC)c(OC)c2)C(=O)N1C (configuration not stated) | 104* | 4 | -24 | 1 | 9 | 101*
COc1cccc(NC(=O)CCN2C(=O)c3cccc([N+](=O)[O-])c3C2=O)c1 | -3 | 25 | -4 | 2 | 8 | -5
COc1ccc(CCNC2=CC(=O)N(c3ccc(F)cc3)C2=O)cc1 | -8 | 21 | -11 | 22 | -4 | 39*
CCOc1ncccc1C(=O)Nc1cccc(-c2nc3cccnc3s2)c1 | 8 | 68* | 47 | 7 | -11 | -18
Fc1ccc(-c2ccc(Nc3cccc(F)c3)nn2)cc1 | 0 | 13 | 30 | 1 | -3 | 44*
Cn1c(O)c(/C=C2\C=Nc3ccccc32)sc1=Nc1ccc(C(=O)O)cc1 | 0 | 4 | -2 | 1 | -16 | -2
Cc1ccc(S(=O)(=O)N2CCCC2C(=O)OCc2nc3ccccc3s2)cc1 (configuration not stated) | 5 | 18 | -3 | 5 | 6 | 59*
COc1ccccc1-c1nc(-c2ccc(Br)o2)no1 | -25 | 55* | -24 | -2 | -11 | -15
O=C(NCc1nc2ccccc2[nH]1)C1=C[C@H](c2csc3ccccc23)C[C@H](OCc2ccc(CO)cc2)O1 | 7 | 12 | 49* | 15 | x | 2
CCCCC(=O)Nc1ncc([N+](=O)[O-])s1 | -13 | 48 | 19 | 9 | -7 | 6
CCN(CC)C(=O)Oc1nnc(SC(C)C)n1-c1ccc(Cl)cc1 | -15 | 5 | 5 | 0 | -6 | -15
O=C(Nc1cc(Cl)ccc1N1CCOCC1)C1=COCCO1 | -29 | 19 | 10 | 0 | x | -16
CCc1nnc(NC(=O)CSc2nnc(Cc3cc(=O)[nH]c(=O)[nH]3)n2-c2cccc(OC)c2)s1 | -10 | 12 | 14 | 0 | 17* | -2
Cc1onc(-c2ccccc2)c1C(=O)N1CCCC(C)(C(=O)NS(=O)(=O)C2CC2)C1 (configuration not stated) | x | x | -10 | 0 | x | x
O=c1[nH]c(-c2ccccc2)cn1C1CCN(Cc2ccc(-c3nc4ccccc4nc3-c3ccccc3)cc2)CC1 | x | x | 36 | 5 | x | x
COCC1CCCCN1C(=O)c1cc(COc2ccc3ncccc3c2)on1 (configuration not stated) | 55* | 33 | 15 | 6 | 11 | 47*
COc1cccc2cc(C(=O)NCCN3CCOCC3)c(=O)oc12 | -5 | 39* | -13 | 4 | -7 | -13
